{
  "source": "ChEMBL document CHEMBL1123580",
  "about": "“Synthesis and biological properties of side-chain-modified bleomycins” (1987)",
  "key": {"B16 [1]": {"tested_on": "B16", "assay": "Effect on the survival of mouse B16 melanoma cells was determined at a dose of 10 ug/mL in vitro", "format": "functional", "conditions": "read-out: Survival", "procedure,_shortened": "(§1)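 B16 mouse melanoma cells from log-phase cultures seeded at 5 × 10^4 cells/mL in Dulbecco's modified Eagle medium with 10% newborn calf serum; after 24 h, exposed to agent (10 or 100 µg/mL) for 21 h, washed twice, fresh medium. Cells trypsinized and counted 48 h after start of incubation; viability by Trypan blue exclusion. Survival = T/C × 100 versus untreated control; mean of three samples.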"}, "B16 [2]": {"tested_on": "B16", "assay": "Effect on the survival of mouse B16 melanoma cells was determined at a dose of 100 ug/mL in vitro", "format": "functional", "conditions": "read-out: Survival", "procedure,_shortened": "as §1"}},
  "data": [
    {"smiles": "Cc1c(N)nc(C(CC(N)=O)NCC(N)C(N)=O)nc1C(=O)NC(C(=O)NC(C)C(O)C(C)C(=O)NC(C(=O)NCCc1nc(-c2nc(C(=O)NCCC[S+](C)CC(=O)Nc3ccc([N+](=O)[O-])cc3)cs2)cs1)C(C)O)C(O[C@@H]1O[C@@H](CO)[C@@H](O)[C@@H](O)[C@@H]1O[C@H]1O[C@H](CO)[C@@H](O)[C@@H](OC(N)=O)[C@@H]1O)c1c[nH]cn1", "note": "(some centres not stated)", "values": [
      {"measurement": "viability at 10 µg/mL", "setting": "B16 [1]", "result": 46, "unit": "%"},
      {"measurement": "viability at 100 µg/mL", "setting": "B16 [2]", "result": 30, "unit": "%"}
    ]},
    {"smiles": "Cc1c(N)nc(C(CC(N)=O)NCC(N)C(N)=O)nc1C(=O)NC(C(=O)NC(C)C(O)C(C)C(=O)NC(C(=O)NCCc1nc(-c2nc(C(=O)NCCC[S+](C)CC(=O)N3CCCC3)cs2)cs1)C(C)O)C(O[C@@H]1O[C@@H](CO)[C@@H](O)[C@@H](O)[C@@H]1O[C@H]1O[C@H](CO)[C@@H](O)[C@@H](OC(N)=O)[C@@H]1O)c1c[nH]cn1", "note": "(some centres not stated)", "values": [
      {"measurement": "viability at 10 µg/mL", "setting": "B16 [1]", "result": 35, "unit": "%"},
      {"measurement": "viability at 100 µg/mL", "setting": "B16 [2]", "result": 29, "unit": "%"}
    ]},
    {"smiles": "Cc1c(N)nc(C(CC(N)=O)NCC(N)C(N)=O)nc1C(=O)NC(C(=O)NC(C)C(O)C(C)C(=O)NC(C(=O)NCCc1nc(-c2nc(C(=O)NCCC[S+](C)CC(=O)N3CCOCC3)cs2)cs1)C(C)O)C(O[C@@H]1O[C@@H](CO)[C@@H](O)[C@@H](O)[C@@H]1O[C@H]1O[C@H](CO)[C@@H](O)[C@@H](OC(N)=O)[C@@H]1O)c1c[nH]cn1", "note": "(some centres not stated)", "values": [
      {"measurement": "viability at 10 µg/mL", "setting": "B16 [1]", "result": 51, "unit": "%"},
      {"measurement": "viability at 100 µg/mL", "setting": "B16 [2]", "result": 28, "unit": "%"}
    ]},
    {"smiles": "Cc1c(N)nc(C(CC(N)=O)NCC(N)C(N)=O)nc1C(=O)NC(C(=O)NC(C)C(O)C(C)C(=O)NC(C(=O)NCCc1nc(-c2nc(C(=O)NCCC[S+](C)CC(=O)Nc3ccc4ccccc4c3)cs2)cs1)C(C)O)C(O[C@@H]1O[C@@H](CO)[C@@H](O)[C@@H](O)[C@@H]1O[C@H]1O[C@H](CO)[C@@H](O)[C@@H](OC(N)=O)[C@@H]1O)c1c[nH]cn1", "note": "(some centres not stated)", "values": [
      {"measurement": "viability at 10 µg/mL", "setting": "B16 [1]", "result": 48, "unit": "%"},
      {"measurement": "viability at 100 µg/mL", "setting": "B16 [2]", "result": 32, "unit": "%"}
    ]},
    {"smiles": "Cc1c(N)nc(C(CC(N)=O)NCC(N)C(N)=O)nc1C(=O)NC(C(=O)NC(C)C(O)C(C)C(=O)NC(C(=O)NCCc1nc(-c2nc(C(=O)NCCC[S+](C)CC(N)=O)cs2)cs1)C(C)O)C(O[C@@H]1O[C@H](CO)[C@H](O)[C@@H](O)[C@@H]1O[C@H]1O[C@@H](CO)[C@@H](O)[C@H](OC(N)=O)[C@H]1O)c1c[nH]cn1", "note": "(some centres not stated)", "values": [
      {"measurement": "viability at 10 µg/mL", "setting": "B16 [1]", "result": 38, "unit": "%"},
      {"measurement": "viability at 100 µg/mL", "setting": "B16 [2]", "result": 21, "unit": "%"}
    ]},
    {"smiles": "Cc1c(N)nc(C(CC(N)=O)NCC(N)C(N)=O)nc1C(=O)NC(C(=O)NC(C)C(O)C(C)C(=O)NC(C(=O)NCCc1nc(-c2nc(C(=O)NCCC[S+](C)CC(=O)Nc3ccccc3)cs2)cs1)C(C)O)C(O[C@@H]1O[C@@H](CO)[C@@H](O)[C@@H](O)[C@@H]1O[C@H]1O[C@H](CO)[C@@H](O)[C@@H](OC(N)=O)[C@@H]1O)c1c[nH]cn1", "note": "(some centres not stated)", "values": [
      {"measurement": "viability at 10 µg/mL", "setting": "B16 [1]", "result": 45, "unit": "%"},
      {"measurement": "viability at 100 µg/mL", "setting": "B16 [2]", "result": 27, "unit": "%"}
    ]},
    {"smiles": "COc1ccc(NC(=O)C[S+](C)CCCNC(=O)c2csc(-c3csc(CCNC(=O)C(NC(=O)C(C)C(O)C(C)NC(=O)C(NC(=O)c4nc(C(CC(N)=O)NCC(N)C(N)=O)nc(N)c4C)C(O[C@@H]4O[C@@H](CO)[C@@H](O)[C@@H](O)[C@@H]4O[C@H]4O[C@H](CO)[C@@H](O)[C@@H](OC(N)=O)[C@@H]4O)c4c[nH]cn4)C(C)O)n3)n2)cc1", "note": "(some centres not stated)", "values": [
      {"measurement": "viability at 10 µg/mL", "setting": "B16 [1]", "result": 40, "unit": "%"},
      {"measurement": "viability at 100 µg/mL", "setting": "B16 [2]", "result": 28, "unit": "%"}
    ]},
    {"smiles": "CCOC(=O)C[S+](C)CCCNC(=O)c1csc(-c2csc(CCNC(=O)C(NC(=O)C(C)C(O)C(C)NC(=O)C(NC(=O)c3nc(C(CC(N)=O)NCC(N)C(N)=O)nc(N)c3C)C(O[C@@H]3O[C@@H](CO)[C@@H](O)[C@@H](O)[C@@H]3O[C@H]3O[C@H](CO)[C@@H](O)[C@@H](OC(N)=O)[C@@H]3O)c3c[nH]cn3)C(C)O)n2)n1", "note": "(some centres not stated)", "values": [
      {"measurement": "viability at 10 µg/mL", "setting": "B16 [1]", "result": 43, "unit": "%"},
      {"measurement": "viability at 100 µg/mL", "setting": "B16 [2]", "result": 27, "unit": "%"}
    ]},
    {"smiles": "Cc1c(N)nc(C(CC(N)=O)NCC(N)C(N)=O)nc1C(=O)NC(C(=O)NC(C)C(O)C(C)C(=O)NC(C(=O)NCCc1nc(-c2nc(C(=O)NCCC[S+](C)CC(=O)NC3CC3)cs2)cs1)C(C)O)C(O[C@@H]1O[C@@H](CO)[C@@H](O)[C@@H](O)[C@@H]1O[C@H]1O[C@H](CO)[C@@H](O)[C@@H](OC(N)=O)[C@@H]1O)c1c[nH]cn1", "note": "(some centres not stated)", "values": [
      {"measurement": "viability at 10 µg/mL", "setting": "B16 [1]", "result": 38, "unit": "%"},
      {"measurement": "viability at 100 µg/mL", "setting": "B16 [2]", "result": 28, "unit": "%"}
    ]},
    {"smiles": "Cc1c(N)nc(C(CC(N)=O)NCC(N)C(N)=O)nc1C(=O)NC(C(=O)NC(C)C(O)C(C)C(=O)NC(C(=O)NCCc1nc(-c2nc(C(=O)NCCC[S+](C)CC(=O)NC(C)C)cs2)cs1)C(C)O)C(O[C@@H]1O[C@H](CO)[C@@H](O)[C@@H](O)C1OC1O[C@@H](CO)C(O)[C@@H](OC(N)=O)[C@@H]1O)c1c[nH]cn1", "note": "(some centres not stated)", "values": [
      {"measurement": "viability at 10 µg/mL", "setting": "B16 [1]", "result": 41, "unit": "%"},
      {"measurement": "viability at 100 µg/mL", "setting": "B16 [2]", "result": 23, "unit": "%"}
    ]},
    {"smiles": "Cc1c(N)nc([C@H](CC(N)=O)NC[C@H](N)C(N)=O)nc1C(=O)N[C@H](C(=O)N[C@H](C)[C@@H](O)[C@H](C)C(=O)N[C@H](C(=O)NCCc1nc(-c2nc(C(=O)NCCC[S+](C)C)cs2)cs1)[C@@H](C)O)[C@@H](O[C@@H]1O[C@@H](CO)[C@@H](O)[C@H](O)[C@@H]1O[C@H]1O[C@H](CO)[C@@H](O)[C@H](OC(N)=O)[C@@H]1O)c1c[nH]cn1", "note": "[BLEOMYCIN A2]", "values": [
      {"measurement": "viability at 10 µg/mL", "setting": "B16 [1]", "result": 39, "unit": "%"},
      {"measurement": "viability at 100 µg/mL", "setting": "B16 [2]", "result": 28, "unit": "%"}
    ]}
  ]
}
